{"data": "Results of several laboratories", "cell line": "HeLa", "read-out": "cell growth or viability"}
{"SMILES": "Fc1ccc(Oc2ccc(Nc3ccc4ncc(OCC5CCNCC5)nc4c3)cc2)cc1", "method": "XTT", "time": "7 days", "endpoint": "EC50", "result": "> 30 µM"}
{"SMILES": "CCn1c(=O)c(-c2cc[nH]n2)cc2c(C)nc(N)nc21", "method": "MTT", "endpoint": "CC50", "result": "13.6 µM"}
{"SMILES": "CC(C)n1ncc2c(C(=O)NCC3(C)CNC3)cc(C3CC3)nc21", "method": "neutral red", "concentration": "0.33 µM", "endpoint": "viability", "result": "101%"}
{"SMILES": "Nc1nc2c(ncn2COCCO)c(=O)[nH]1", "method": "MTT", "time": "48 h", "endpoint": "CC50", "result": "355 µM"}
{"SMILES": "NC(=O)c1ncn([C@@H]2O[C@H](CO)[C@@H](O)[C@H]2O)n1", "method": "MTT", "endpoint": "CC50", "result": "115 µM"}
{"SMILES": "c1cc(-c2cc3ncc(OCC4CCNCC4)nc3cc2-c2cccc(N3CCCCC3)c2)cc(N2CCCCC2)c1", "method": "XTT", "time": "7 days", "endpoint": "EC50", "result": "24.2 µM"}
{"SMILES": "CC[C@H](CC[C@@H](C)[C@H]1CC[C@H]2[C@@H]3CC=C4C[C@@H](O)CC[C@]4(C)[C@H]3CC[C@]12C)C(C)C", "method": "MTT", "time": "48 h", "endpoint": "CC50", "result": "> 100 µg/mL"}
{"SMILES": "c1cc(N2CCCC2)ccc1-c1cc2ncc(OCC3CCNCC3)nc2cc1-c1ccc(N2CCCC2)cc1", "method": "XTT", "time": "7 days", "endpoint": "EC50", "result": "> 30 µM"}
{"SMILES": "CCN(CC)CCCC(C)Nc1ccnc2cc(Cl)ccc12 (stereo not drawn)", "method": "MTT", "time": "48 h", "endpoint": "CC50", "result": "> 100 µg/mL"}
